Experimental data taken from publication PMC7867784 (Translational Lung Cancer Research, 2021).
“And” between values parts separate entries of the source, which are not always exact repeats. Equal entries are not always repeated. Where two headings read alike, the source gives them in different places.

Experiments:
[1] = ALL-RET pharmacokinetic analysis; format: in vivo, human; conditions: for free fraction of Cmin in a steady state: 450 mg BID; for AUC / Cmax / concentration at 10 h / Tmax: human, plasma, oral; for concentration at 10 h: Cmin (plasma concentration at 10 h after administration), mean ± SD [min–max]; for Tmax: median [min–max]
RET-rearranged NSCLC [2] = conditions: 600 mg BID, non-Japanese RET rearrangement NSCLC, out of 8 patients; cited from earlier work
RET-rearranged NSCLC [3] = assay: ALL-RET phase 1/2 trial: antitumor efficacy; format: in vivo, human
Summary of the method: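 Patients with RET-rearranged NSCLC confirmed by at least 2 of 3 methods (multiplex RT-PCR, break-apart FISH, targeted NGS), previously treated with ≥1 chemotherapy regimen, ECOG PS 0–2, with measurable lesions. The test compound was given BID in 21-day cycles until respite, dose reduction or discontinuation criteria were met. Response was assessed by RECIST v1.1 on central review. DCR was defined as CR+PR+SD lasting at least 8 weeks.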

[4] = tested on: RET-fusion positive NSCLC cells; conditions: cited from earlier work
[5] = cited from earlier work; for Cmax: AF-002JG study; for AUC0-10: global study
[6] = 450 mg, Day 15, 450 mg BID, N=5
[7] = 600 mg, Day 15, 600 mg BID, N=3
[8] = 450 mg BID, 25 RET-TKI-naïve patients
[9] = 450 mg BID, RET-TKI-naïve (n=25)
[10] = 450 mg BID, of 25 RET-TKI-naïve patients

CCc1cc2c(cc1N1CCC(N3CCOCC3)CC1)C(C)(C)c1[nH]c3cc(C#N)ccc3c1C2=O [alectinib]
free fraction of Cmin in a steady state [1]: < 4.8 ng/mL
free fraction of Cmin in a steady state ([1]; equivalent of ng/mL value): < 10 nM
AUC ([1]; 450 mg): 4820 ng·h/mL
Cmax ([1]; 450 mg): 576 ± 215 ng/mL
concentration at 10 h ([1]; 450 mg, Day 1, 450 mg, N=6): 118 ng/mL
concentration at 10 h [1, 6]: 483 ng/mL
Tmax ([1]; 450 mg, Day 1, 450 mg, N=6): 5.91 h
Tmax [1, 6]: 7.97 h
AUC ([1]; 600 mg): 8600 ng·h/mL
Cmax ([1]; 600 mg): 1050 ng/mL
concentration at 10 h ([1]; 600 mg, Day 1, 600 mg, N=6): 278 ng/mL
concentration at 10 h [1, 7]: 911 ng/mL
Tmax ([1]; 600 mg, Day 1, 600 mg, N=6): 7.01 h
Tmax [1, 7]: 5.77 h
patients with PR (RET-rearranged NSCLC [2]): 4
patients who could continue treatment for more than 1 year (RET-rearranged NSCLC [3]; 450 mg BID): 5
DCR (disease control rate, at 8 weeks) (RET-rearranged NSCLC [3]; [8]): 52%
patients with disease stabilization for more than 1 year (RET-rearranged NSCLC [3]; [8]): 5
patients with disease stabilization for more than 1 year, percent (RET-rearranged NSCLC [3]; [8]): 20%
ORR (objective/overall response rate) (RET-rearranged NSCLC [3]; 450 mg BID, 25 RET-TKI-naïve patients, central review): 4%
median PFS (RET-rearranged NSCLC [3]; 450 mg BID, 25 RET-TKI-naïve patients, 95% CI 2.0–5.4): 3.4 months
median OS (RET-rearranged NSCLC [3]; 450 mg BID, 25 RET-TKI-naïve patients, 95% CI 5.4–NE): 19.0 months and 19 months
Best overall response NE (not evaluated), % (RET-rearranged NSCLC [3]; [9]): 8%
Best overall response PD, % (RET-rearranged NSCLC [3]; [9]): 40%
Best overall response PR, % (RET-rearranged NSCLC [3]; [9]): 4%
Best overall response SD, % (RET-rearranged NSCLC [3]; [9]): 48%
patients with disease control at 8 weeks (RET-rearranged NSCLC [3]; [10]): 13
patients with objective response (RET-rearranged NSCLC [3]; [10]): 1
treatment duration of the patient who showed PR (RET-rearranged NSCLC [3]; one patient with KIF5B-RET, phase 2, 450 mg BID): ~2 years
activity against RET-rearranged NSCLC (conclusion) (RET-rearranged NSCLC [3]; phase 1/2, Japanese patients): limited activity
growth of RET-rearranged tumor cells ([4]; in vitro and in vivo, pre-clinical studies): inhibit the growth
IC50 ([4]; read-out: IC50 in RET-fusion positive NSCLC cells): < 300 nM
Cmax ([5]; 460 mg BID): 618 ± 165 ng/mL
AUC0-10 ([5]; 460 mg BID): 4,980±1,340 ng·h/mL
Cmax ([5]; 600 mg BID): 676 ± 186 ng/mL
AUC0-10 ([5]; 600 mg BID): 5,400±1,400 ng·h/mL
